Activity calls are given as the source filed them. The calls are words filed in the database; no cut-off is given here.
Legend:
[1] = Drug concentration in NOD-SCID mouse brain at 10 mg/kg, po measured at 4 hrs by LC-MS/MS analysis; type: ADME, organism-based; details: read-out: Ct
Outline: (§1)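 Male NOD-SCID mice dosed orally at 10 mg/kg. Plasma and brain concentrations of parent and demethylated metabolites measured at 2 and 4 h. Kp = Cbrain/Cplasma at 4 h.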

[2] = biological target: TRAF2 and NCK-interacting protein kinase (Homo sapiens) (UniProt Q9UKE5); assay: Inhibition of human recombinant TNIK (1 to 367 residues) using RLGRDKYKTLRQI as substrate at 1 uM incubated for 40 mins by scintillation based radiometric LeadHunter assay relative to control
TRAF2 and NCK-interacting protein kinase (Homo sapiens), sequence (Q9UKE5 whole entry, looked up, the tested form may be a part): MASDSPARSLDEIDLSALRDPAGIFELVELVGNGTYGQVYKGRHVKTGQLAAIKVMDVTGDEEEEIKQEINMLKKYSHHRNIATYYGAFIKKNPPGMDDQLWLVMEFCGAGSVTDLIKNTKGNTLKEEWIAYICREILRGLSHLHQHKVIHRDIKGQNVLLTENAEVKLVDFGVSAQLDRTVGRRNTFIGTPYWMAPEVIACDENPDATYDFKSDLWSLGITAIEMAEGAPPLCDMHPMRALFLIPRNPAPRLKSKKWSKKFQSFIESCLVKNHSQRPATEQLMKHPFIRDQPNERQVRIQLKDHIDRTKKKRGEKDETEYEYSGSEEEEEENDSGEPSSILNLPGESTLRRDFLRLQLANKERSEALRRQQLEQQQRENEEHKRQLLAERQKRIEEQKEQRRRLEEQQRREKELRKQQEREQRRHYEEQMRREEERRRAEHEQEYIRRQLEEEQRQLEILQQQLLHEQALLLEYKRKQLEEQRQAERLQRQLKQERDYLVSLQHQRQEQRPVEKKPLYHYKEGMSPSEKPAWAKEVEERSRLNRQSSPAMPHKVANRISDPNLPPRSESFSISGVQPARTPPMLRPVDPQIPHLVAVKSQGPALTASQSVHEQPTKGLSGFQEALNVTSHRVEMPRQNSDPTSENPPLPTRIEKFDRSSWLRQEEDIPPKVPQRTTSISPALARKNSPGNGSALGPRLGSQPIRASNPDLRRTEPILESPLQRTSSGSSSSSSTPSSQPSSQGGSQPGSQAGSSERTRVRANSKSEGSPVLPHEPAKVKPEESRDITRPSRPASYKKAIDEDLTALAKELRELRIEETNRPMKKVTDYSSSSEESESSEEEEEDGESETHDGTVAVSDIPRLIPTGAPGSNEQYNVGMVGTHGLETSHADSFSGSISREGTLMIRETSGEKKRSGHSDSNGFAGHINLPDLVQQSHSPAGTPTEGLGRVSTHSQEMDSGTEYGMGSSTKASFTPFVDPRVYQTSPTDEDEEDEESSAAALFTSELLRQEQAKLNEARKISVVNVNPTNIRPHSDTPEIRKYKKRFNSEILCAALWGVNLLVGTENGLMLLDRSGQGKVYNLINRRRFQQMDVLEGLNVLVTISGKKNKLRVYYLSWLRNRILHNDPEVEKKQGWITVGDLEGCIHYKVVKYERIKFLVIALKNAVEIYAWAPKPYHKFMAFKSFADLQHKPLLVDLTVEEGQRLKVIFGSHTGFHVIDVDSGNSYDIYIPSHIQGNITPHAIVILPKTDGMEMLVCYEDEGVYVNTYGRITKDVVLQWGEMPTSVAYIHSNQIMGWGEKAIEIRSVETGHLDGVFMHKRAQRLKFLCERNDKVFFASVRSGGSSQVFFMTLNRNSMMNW

[3] = Drug concentration in NOD-SCID mouse plasma at 25 mg/kg, po measured at 0.5 hrs by LC-MS/MS analysis; type: ADME, organism-based
Outline: (§2)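 Male NOD-SCID mice given 25 mg/kg orally in 5% DMSO, 47.5% PEG, 47.5% deionized water with 10% Tween80. Plasma drug levels measured at 0.5, 1, 2, 6 and 24 h; demethylated metabolites also quantified.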

[4] = Drug concentration in NOD-SCID mouse plasma at 25 mg/kg, po measured at 24 hrs by LC-MS/MS analysis; type: ADME, organism-based; outline: as §2
[5] = Drug concentration in NOD-SCID mouse plasma at 25 mg/kg, po measured at 2 hrs by LC-MS/MS analysis; type: ADME, organism-based; outline: as §2
[6] = Drug concentration in NOD-SCID mouse plasma at 25 mg/kg, po measured at 1 hrs by LC-MS/MS analysis; type: ADME, organism-based; outline: as §2
[7] = Drug concentration in NOD-SCID mouse plasma at 10 mg/kg, po measured at 2 hrs by LC-MS/MS analysis; type: ADME, organism-based; outline: as §1
[8] = biological target: Epithelial discoidin domain-containing receptor 1 (Homo sapiens) (UniProt Q08345); assay: Inhibition of human recombinant DDR1 (492 to end residues) using KKKSPGEYVNIEF as substrate at 1 uM incubated for 40 mins by scintillation based radiometric LeadHunter assay relative to control
Epithelial discoidin domain-containing receptor 1 (Homo sapiens), sequence (Q08345 whole entry, the tested form may be a part): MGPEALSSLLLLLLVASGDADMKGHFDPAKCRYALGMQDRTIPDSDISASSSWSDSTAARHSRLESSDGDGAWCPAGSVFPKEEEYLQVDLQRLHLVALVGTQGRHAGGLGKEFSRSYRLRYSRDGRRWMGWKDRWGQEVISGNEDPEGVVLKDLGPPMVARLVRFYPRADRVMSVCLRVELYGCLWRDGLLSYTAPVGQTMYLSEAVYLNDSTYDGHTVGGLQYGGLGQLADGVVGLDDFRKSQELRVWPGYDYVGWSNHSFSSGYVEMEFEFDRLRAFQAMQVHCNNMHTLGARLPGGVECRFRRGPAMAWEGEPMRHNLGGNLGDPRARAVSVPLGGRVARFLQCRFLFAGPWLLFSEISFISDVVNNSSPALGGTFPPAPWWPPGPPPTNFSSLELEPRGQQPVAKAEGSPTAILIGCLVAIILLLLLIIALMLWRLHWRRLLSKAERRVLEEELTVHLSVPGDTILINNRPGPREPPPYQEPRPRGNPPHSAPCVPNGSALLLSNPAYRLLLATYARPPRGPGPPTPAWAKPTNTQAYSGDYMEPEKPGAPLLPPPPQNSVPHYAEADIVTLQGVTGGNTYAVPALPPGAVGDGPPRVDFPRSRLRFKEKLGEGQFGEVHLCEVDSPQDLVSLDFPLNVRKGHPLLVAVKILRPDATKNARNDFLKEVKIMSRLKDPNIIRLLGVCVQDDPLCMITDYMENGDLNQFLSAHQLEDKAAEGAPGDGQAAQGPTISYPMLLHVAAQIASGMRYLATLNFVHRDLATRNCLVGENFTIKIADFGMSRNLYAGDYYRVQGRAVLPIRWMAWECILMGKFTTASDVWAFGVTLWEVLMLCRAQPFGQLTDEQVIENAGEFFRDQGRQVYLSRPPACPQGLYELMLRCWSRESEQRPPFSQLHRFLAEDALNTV

[9] = Drug concentration in NOD-SCID mouse brain at 10 mg/kg, po measured at 2 hrs by LC-MS/MS analysis; type: ADME, organism-based; details: read-out: Ct; outline: as §1
[10] = Drug concentration in NOD-SCID mouse plasma at 10 mg/kg, po measured at 4 hrs by LC-MS/MS analysis; type: ADME, organism-based; outline: as §1
[11] = Ratio of drug concentration in brain to plasma in NOD-SCID mouse brain at 10 mg/kg, po measured at 4 hrs by LC-MS/MS analysis; type: ADME, organism-based; details: read-out: BPR; outline: as §1
[12] = Dissociation constant, pKa of compound; type: physicochemical
[13] = Drug concentration in NOD-SCID mouse plasma at 25 mg/kg, po measured at 6 hrs by LC-MS/MS analysis; type: ADME, organism-based; outline: as §2
[14] = biological target: T1, Activin receptor type-1 (Homo sapiens, UniProt Q04771); assay: Inhibition of N-terminal GST-his6 tagged human recombinant ALK2 (145 to 509 residues) expressed in Sf9 insect cells in presence of ATP by radiometric kinase assay
T1 sequence (Q04771 whole entry): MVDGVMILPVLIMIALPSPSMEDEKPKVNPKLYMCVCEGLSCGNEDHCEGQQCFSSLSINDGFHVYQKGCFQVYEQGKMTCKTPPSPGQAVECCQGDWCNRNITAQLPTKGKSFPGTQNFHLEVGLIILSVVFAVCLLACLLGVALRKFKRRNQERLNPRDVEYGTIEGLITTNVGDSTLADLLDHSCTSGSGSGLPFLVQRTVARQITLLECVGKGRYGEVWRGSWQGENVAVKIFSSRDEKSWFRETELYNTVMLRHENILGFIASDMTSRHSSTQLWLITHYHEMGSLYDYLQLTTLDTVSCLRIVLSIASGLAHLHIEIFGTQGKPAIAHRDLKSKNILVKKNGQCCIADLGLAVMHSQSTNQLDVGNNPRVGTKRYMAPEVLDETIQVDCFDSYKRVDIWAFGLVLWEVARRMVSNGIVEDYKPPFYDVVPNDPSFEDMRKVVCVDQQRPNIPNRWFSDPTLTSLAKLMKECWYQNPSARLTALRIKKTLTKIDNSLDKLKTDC

[15] = Metabolic stability in human liver microsome at 1 uM in presence of NADPH-regeneration system incubated for 60 mins by LC/MS analysis; type: ADME; details: liver microsomes, read-out: Stability
Outline: (§3)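 Compound 1 μM final (0.1% DMSO) in 0.1 M potassium phosphate pH 7.4 with male CD-1 mouse or pooled human liver microsomes at 0.5 mg/mL protein plus NADPH-regeneration mix. Sampled at 0 and 60 min at 37 °C, in duplicate. Parent remaining by LC/MS peak area.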

[16] = Metabolic stability in CD-1 mouse liver microsome at 1 uM in presence of NADPH-regeneration system incubated for 60 mins by LC/MS analysis; type: ADME; details: liver microsomes, read-out: Stability; outline: as §3
[17] = biological target: T1, Activin receptor type-1; assay: Inhibition of ALK2 in human HEK293 cells using NanoGlo as substrate incubated for 2 hrs by NanoBRET assay; type: cell-based
[18] = Apparent permeability across basolateral to apical side in human Caco-2 cells incubated for 2 hrs by LC/MS analysis; type: ADME, cell-based
Outline: (§4)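 Caco-2 (C2BBE1) cells seeded 40,000/well on 1.0 μm PET inserts, grown 21–22 days; HBSS with 10 mM HEPES, 15 mM glucose, pH 7.4. Compound 5 μM in donor (0.1% DMSO), receiver with 1% BSA; 2 h at 37 °C shaking. Metoprolol, atenolol, Lucifer yellow, digoxin controls. LC/MS peak areas; two technical replicates; efflux ratio = Papp B-A / Papp A-B.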

[19] = Apparent permeability across apical to basolateral side in human Caco-2 cells incubated for 2 hrs by LC/MS analysis; type: ADME, cell-based; outline: as §4
[20] = biological target: Receptor-interacting serine/threonine-protein kinase 2 (Homo sapiens) (UniProt O43353); assay: Inhibition of human recombinant RIPK2 (1 to 299 residues) incubated for 120 mins in presence of ATP by scintillation based radiometric LeadHunter assay
Receptor-interacting serine/threonine-protein kinase 2 (Homo sapiens), sequence (O43353 whole entry, the tested form may be a part): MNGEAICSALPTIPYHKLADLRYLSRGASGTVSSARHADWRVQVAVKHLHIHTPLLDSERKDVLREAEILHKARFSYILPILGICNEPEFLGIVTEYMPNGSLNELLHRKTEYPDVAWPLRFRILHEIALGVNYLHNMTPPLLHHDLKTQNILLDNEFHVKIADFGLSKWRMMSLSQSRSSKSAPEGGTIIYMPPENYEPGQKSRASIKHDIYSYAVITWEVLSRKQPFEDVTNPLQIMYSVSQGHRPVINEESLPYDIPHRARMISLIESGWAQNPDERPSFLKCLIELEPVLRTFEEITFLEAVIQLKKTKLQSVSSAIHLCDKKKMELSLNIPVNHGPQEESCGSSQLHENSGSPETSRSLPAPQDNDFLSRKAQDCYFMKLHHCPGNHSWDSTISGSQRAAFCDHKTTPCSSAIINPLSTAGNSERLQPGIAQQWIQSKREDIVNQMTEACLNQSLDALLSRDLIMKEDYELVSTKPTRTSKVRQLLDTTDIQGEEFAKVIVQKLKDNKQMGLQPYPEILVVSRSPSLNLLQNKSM

[21] = tested on: Epidermal growth factor receptor (Homo sapiens), P00533 [L861Q]; assay: Inhibition of human EGFR L861Q mutant (696 to end residues) using poly Glu as substrate incubated for 40 mins by scintillation based radiometric LeadHunter assay
[22] = biological target: TRAF2 and NCK-interacting protein kinase (Homo sapiens) (UniProt Q9UKE5); assay: Inhibition of human recombinant TNIK (1 to 367 residues) using RLGRDKYKTLRQI as substrate incubated for 40 mins by scintillation based radiometric LeadHunter assay
[23] = tested on: Epidermal growth factor receptor (Homo sapiens), P00533 [L858R]; assay: Inhibition of human EGFR L858R mutant (696 to end residues) using poly Glu as substrate incubated for 40 mins by scintillation based radiometric LeadHunter assay
Epidermal growth factor receptor (Homo sapiens), P00533 [L858R], sequence (P00533 whole entry L858R): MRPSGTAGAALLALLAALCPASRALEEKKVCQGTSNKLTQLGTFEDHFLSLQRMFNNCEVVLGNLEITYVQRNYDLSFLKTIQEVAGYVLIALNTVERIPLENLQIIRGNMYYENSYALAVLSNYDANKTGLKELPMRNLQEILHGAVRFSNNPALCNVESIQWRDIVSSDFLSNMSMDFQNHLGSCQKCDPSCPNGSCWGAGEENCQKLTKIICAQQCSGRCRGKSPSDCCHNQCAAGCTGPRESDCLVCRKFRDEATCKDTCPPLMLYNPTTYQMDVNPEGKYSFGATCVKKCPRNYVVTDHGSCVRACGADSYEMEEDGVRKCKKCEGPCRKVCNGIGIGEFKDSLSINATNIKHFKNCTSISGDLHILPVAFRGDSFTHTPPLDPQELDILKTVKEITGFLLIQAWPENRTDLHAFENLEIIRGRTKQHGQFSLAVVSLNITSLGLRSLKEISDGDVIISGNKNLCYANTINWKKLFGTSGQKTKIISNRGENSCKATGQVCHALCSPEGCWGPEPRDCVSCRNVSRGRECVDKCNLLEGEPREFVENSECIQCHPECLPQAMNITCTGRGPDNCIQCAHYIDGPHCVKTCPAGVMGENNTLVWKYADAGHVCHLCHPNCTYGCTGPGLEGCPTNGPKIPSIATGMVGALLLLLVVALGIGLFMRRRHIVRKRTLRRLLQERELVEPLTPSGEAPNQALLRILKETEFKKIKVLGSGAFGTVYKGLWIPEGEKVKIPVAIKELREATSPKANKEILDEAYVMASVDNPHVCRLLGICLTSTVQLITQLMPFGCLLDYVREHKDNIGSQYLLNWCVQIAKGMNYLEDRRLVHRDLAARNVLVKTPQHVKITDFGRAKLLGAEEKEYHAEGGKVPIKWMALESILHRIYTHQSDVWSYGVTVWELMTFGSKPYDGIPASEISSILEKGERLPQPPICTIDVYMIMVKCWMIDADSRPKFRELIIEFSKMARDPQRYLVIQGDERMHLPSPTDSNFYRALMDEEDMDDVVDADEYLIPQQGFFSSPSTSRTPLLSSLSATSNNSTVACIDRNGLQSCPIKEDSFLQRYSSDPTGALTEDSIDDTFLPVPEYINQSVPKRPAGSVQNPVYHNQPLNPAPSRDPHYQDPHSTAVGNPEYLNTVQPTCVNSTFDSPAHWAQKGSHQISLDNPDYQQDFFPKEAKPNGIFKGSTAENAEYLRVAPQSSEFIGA

[24] = biological target: Protein-tyrosine kinase 6 (Homo sapiens) (UniProt Q13882); assay: Inhibition of full length human recombinant BRK using poly Glu as substrate incubated for 40 mins by scintillation based radiometric LeadHunter assay
Protein-tyrosine kinase 6 (Homo sapiens), sequence (Q13882 whole entry, looked up, the tested form may be a part): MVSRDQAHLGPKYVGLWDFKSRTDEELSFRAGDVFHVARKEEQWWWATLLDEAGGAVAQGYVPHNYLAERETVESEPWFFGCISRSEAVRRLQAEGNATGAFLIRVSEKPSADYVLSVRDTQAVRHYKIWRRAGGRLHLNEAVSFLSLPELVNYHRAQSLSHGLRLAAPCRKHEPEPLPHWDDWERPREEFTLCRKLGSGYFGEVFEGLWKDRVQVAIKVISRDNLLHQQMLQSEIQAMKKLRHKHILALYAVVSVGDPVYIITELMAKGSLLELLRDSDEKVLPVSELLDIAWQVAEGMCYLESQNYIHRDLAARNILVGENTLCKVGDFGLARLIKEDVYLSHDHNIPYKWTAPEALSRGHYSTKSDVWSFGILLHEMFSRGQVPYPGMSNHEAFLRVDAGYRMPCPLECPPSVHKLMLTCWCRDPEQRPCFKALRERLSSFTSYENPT

[25] = biological target: Epithelial discoidin domain-containing receptor 1 (Homo sapiens) (UniProt Q08345); assay: Inhibition of human recombinant DDR1 (492 to end residues) using KKKSPGEYVNIEF as substrate incubated for 40 mins by scintillation based radiometric LeadHunter assay
[26] = biological target: Tyrosine-protein kinase Lyn (Homo sapiens) (UniProt P07948); assay: Inhibition of full length human recombinant LYN (1 to 367 residues) using poly Glu as substrate incubated for 40 mins by scintillation based radiometric LeadHunter assay
Tyrosine-protein kinase Lyn (Homo sapiens), sequence (P07948 2-512 limits assumed): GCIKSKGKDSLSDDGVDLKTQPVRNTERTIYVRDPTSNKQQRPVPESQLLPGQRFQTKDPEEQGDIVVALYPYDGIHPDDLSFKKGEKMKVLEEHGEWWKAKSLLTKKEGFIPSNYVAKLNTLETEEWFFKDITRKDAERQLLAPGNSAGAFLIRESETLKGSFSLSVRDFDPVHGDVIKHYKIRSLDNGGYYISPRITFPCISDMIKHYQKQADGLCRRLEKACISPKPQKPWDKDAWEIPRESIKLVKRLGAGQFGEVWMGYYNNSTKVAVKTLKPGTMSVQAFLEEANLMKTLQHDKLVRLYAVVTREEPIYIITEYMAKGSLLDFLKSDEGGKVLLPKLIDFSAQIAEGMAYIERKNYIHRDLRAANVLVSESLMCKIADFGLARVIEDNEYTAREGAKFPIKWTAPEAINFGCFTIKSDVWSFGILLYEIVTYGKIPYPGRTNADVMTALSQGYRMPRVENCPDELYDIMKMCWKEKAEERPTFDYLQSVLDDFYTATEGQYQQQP

SMILES	concentration at 4 h [1] [µM]	concentration at 0.5 h [3] [µM]	concentration at 24 h [4] [µM]	concentration at 2 h [5] [µM]	concentration at 1 h [6] [µM]	concentration at 2 h [7] [µM]	concentration at 2 h [9] [µM]	concentration at 4 h [10] [µM]	Kp at 4 h [11]	pKa [12]	concentration at 6 h [13] [µM]	IC50 [14] [nM]	remaining at 1 h, 1 µM [15] [%]	remaining at 1 h, 1 µM [16] [%]	IC50 [17] [nM]	Papp B→A at 2 h [18] [nm/s]	Papp A→B at 2 h [19] [nm/s]	further results
COc1cc(-c2cncc(-c3ccc(N4CCNCC4)cc3)c2C)cc(OC)c1OC	0.888	3.02	1.54	7.49	4.28	5.25	2.32	2.68	0.3	8.6	13.4	–	–	–	–	–	–	inhibition [2]: 100%; inhibition [8]: 100%
COc1cc(-c2cncc3c2CN(C)Cc2cc(N4CCN(C)CC4)ccc2-3)cc(OC)c1OC	3.25	0.134	0.017	0.277	0.254	0.075	4.13	0.043	75.6	8.12	0.3	7	58.3	65	18	25	15	–
COc1cc(-c2cncc3c2CCOc2cc(N4CCNCC4)ccc2-3)cc(OC)c1OC	–	0.729	0.063	1.12	1.07	–	–	–	–	–	1.89	2	66.5	70.9	6	116	53	–
COc1cc(-c2cncc3c2CN(C)Cc2cc(N4CCNCC4)ccc2-3)cc(OC)c1OC	–	0.323	0.336	0.523	0.466	–	–	–	–	–	1.26	3	73.2	98.6	11	42	8	inhibition [20]: Active; inhibition [21]: Active; inhibition [22]: Active; inhibition [23]: Active; inhibition [24]: Active; inhibition [25]: Active; inhibition [26]: Active
COc1cc(-c2cncc3c2COCc2cc(N4CCN(C)CC4)ccc2-3)cc(OC)c1OC	–	–	–	–	–	–	–	–	–	–	–	3	29.7	4.3	7	136	165	–
COc1cc(-c2cncc3c2oc2cc(N4CCN(C)CC4)ccc23)cc(OC)c1OC	–	–	–	–	–	–	–	–	–	–	–	609	37.4	9.5	> 10000	25	40	–
COc1cc(-c2cncc3c2COCc2cc(N4CCNCC4)ccc2-3)cc(OC)c1OC	–	–	–	–	–	–	–	–	–	–	–	2	62.3	75.7	5	94	42	–
COc1cc(-c2cncc3c2CCOc2cc(N4CCN(C)CC4)ccc2-3)cc(OC)c1OC	1.47	3.65	–	3.53	5.05	0.98	2.41	0.393	3.7	8.54	2.23	2	21.2	10.3	15	115	139	–
COc1cc(-c2cncc3c2COc2cc(N4CCN(C)CC4)ccc2-3)cc(OC)c1OC	–	–	–	–	–	–	–	–	–	–	–	13	34.8	0.9	45	90	83	–
